Data: ChEMBL document CHEMBL3352099, “Anti-osteoporotic and antioxidant activities of chemical constituents of the aerial parts of Ducrosia ismaelis” (Bioorg Med Chem Lett, 2014)

Experiments:
[1] = Antioxidant activity assessed as AAPH-induced peroxyl radical scavenging activity by oxygen radical absorbance assay; format: physicochemical
Outline: (§1)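 Peroxyl radical scavenging measured by ORAC, a hydrogen atom transfer assay. Compounds tested at 1-10 µM. Values expressed as µM Trolox equivalents (TE).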

RAW264.7 [2] = assay: Antiosteoporotic activity in mouse RAW264.7 cells assessed as inhibition of RANKL-induced osteoclast formation at 10 uM after 5 days by TRAP assay relative to untreated control; format: functional; set-up: scale not given: the % may be the effect or the level left
Outline: (§2)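 RAW 264.7 pre-osteoclast cells induced to form osteoclasts with RANKL. Compounds tested at concentrations up to 10 µM. TRAP activity is expressed as percent of the untreated control, as mean ± SD with n = 3. The untreated control (C) and the RANKL-treated control (TC) are both included.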

RAW264.7 [3] = assay: Antiosteoporotic activity in mouse RAW264.7 cells assessed as inhibition of RANKL-induced osteoclast formation after 5 days by TRAP assay relative to untreated control; format: functional, cell-based; outline: as §2
[4] = Antioxidant activity assessed as AAPH-induced peroxyl radical scavenging activity at 10 uM by oxygen radical absorbance assay relative to trolox; format: physicochemical; outline: as §1
[5] = Antioxidant activity assessed as reduction of Cu2+ to Cu+ at 10 uM by reduction assay relative to trolox; format: physicochemical
Outline: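 Single electron transfer reducing-capacity assay measuring reduction of Cu2+ ions. Compounds tested at up to 10.0 µM. Values expressed as µM Trolox equivalents, as mean ± SD of three measurements.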

| SMILES | Activity [1] | Ratio [4] | Ratio [5] | Activity (RAW264.7 [2]) | Activity (RAW264.7 [3]) |
| --- | --- | --- | --- | --- | --- |
| COc1cc([C@H]2OC[C@H]3[C@@H]2CO[C@@H]3c2cc(OC)c(O[C@@H]3O[C@H](CO)[C@@H](O)[C@H](O)[C@H]3O)c(OC)c2)cc(OC)c1O[C@@H]1O[C@H](CO)[C@@H](O)[C@H](O)[C@H]1O [LIRIODENDRIN] | Dose-dependent effect | – | – | 106.05% | Dose-dependent effect |
| O=c1oc2cc(O)ccc2c2oc3cc(O)ccc3c12 [COUMESTROL] | Dose-dependent effect | – | – | – | – |
| O=C(c1ccc(O)cc1O[C@@H]1O[C@H](CO)[C@@H](O)[C@H](O)[C@H]1O)[C@H](O)Cc1ccc(O)cc1 | Dose-dependent effect | – | – | – | – |
| CC(C)=CCc1c(O)ccc(C(=O)/C=C/c2ccc(O)cc2)c1O [ISOBAVACHALCONE] | Dose-dependent effect | > 20 | – | – | – |
| CC1=CC(=O)CC(C)(C)[C@H]1CC[C@@H](C)O[C@@H]1O[C@H](CO)[C@@H](O)[C@H](O)[C@H]1O | Dose-dependent effect | – | – | – | – |
| COC(=O)/C=C\c1ccc(O)c(CC=C(C)C)c1 | Dose-dependent effect | – | – | 85.05% | Dose-dependent effect |

Further lines, with some results ahead:

| Activity [1] | Ratio [4] | Ratio [5] | SMILES | Activity (RAW264.7 [2]) | Activity (RAW264.7 [3]) |
| --- | --- | --- | --- | --- | --- |
| Dose-dependent effect | > 20 | – | OC[C@H]1O[C@@H](Oc2ccc3c(c2)OC[C@@]2(O)c4ccc(O)cc4O[C@@H]32)[C@H](O)[C@@H](O)[C@@H]1O | – | – |
| Dose-dependent effect | 26.55 | – | O=c1c(-c2ccc(O)cc2)coc2cc(O[C@@H]3O[C@H](CO)[C@@H](O)[C@H](O)[C@H]3O)cc(O)c12 [GENISTIN] | – | – |
| Dose-dependent effect | > 20 | – | O=c1c(-c2ccc(O[C@@H]3O[C@H](CO)[C@@H](O)[C@H](O)[C@H]3O)cc2)coc2cc(O)ccc12 | 104.77% | Dose-dependent effect |
| Dose-dependent effect | – | – | COc1cc([C@H]2OC[C@H]3[C@@H]2CO[C@@H]3c2ccc(O[C@@H]3O[C@H](CO)[C@@H](O)[C@H](O)[C@H]3O)c(OC)c2)ccc1O | – | – |
| Dose-dependent effect | – | – | COc1cc(O)c2c(=O)c(-c3ccc(O[C@@H]4O[C@H](CO)[C@@H](O)[C@H](O)[C@H]4O)cc3)coc2c1 | – | – |
| Dose-dependent effect | – | – | COc1cc(/C=C/CO)ccc1O[C@@H]1O[C@H](CO)[C@@H](O)[C@H](O)[C@H]1O [CONIFERIN] | – | – |
| Dose-dependent effect | – | – | C=CCc1ccc(O[C@@H]2O[C@H](CO)[C@@H](O)[C@H](O)[C@H]2O)c(OC)c1 [CITRUSIN C] | 100.93% | Dose-dependent effect |
| Dose-dependent effect | – | 23.44 | COc1cc([C@H]2OC[C@H]3[C@@H]2CO[C@@H]3c2cc(OC)c(OC)c(OC)c2)cc(OC)c1O | – | – |
| Dose-dependent effect | > 20 | – | O=c1c(-c2ccc(O)cc2)coc2cc(O[C@@H]3O[C@H](CO)[C@@H](O)[C@H](O)[C@H]3O)ccc12 [DAIDZIN] | – | – |
